Test results from ChEMBL document CHEMBL1165919, “Synthesis, vasorelaxant activity and antihypertensive effect of benzo[d]imidazole derivatives” (Bioorg Med Chem, 2010).
Activity calls are given as the source filed them. The calls are words filed in the database; no cut-off is given here.

How the values were obtained:
Aorta [1] = assay: Vasorelaxant activity in Wistar rat endothelium-intact thoracic aortic ring assessed as inhibition of noradrenaline-induced contraction treated after noradrenaline challenge measured after 60 mins; format: functional, tissue-based; details: 1 h
In short: (§1)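 Thoracic aorta came from male Wistar rats (250–350 g), cleaned and cut into 4–5 mm rings. Endothelium was rubbed off some rings with forceps and its absence confirmed by no relaxation to carbachol. Rings were washed every 30 min for 2 h, pre-contracted with noradrenaline (0.1), then given the test agent cumulatively. Concentration-response curves (n=5–6, mean ± SEM) were fitted nonlinearly to give EC50.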

Aorta [2] = assay: Vasorelaxant activity in Wistar rat endothelium-denuded thoracic aortic ring assessed as inhibition of noradrenaline-induced contraction treated after noradrenaline challenge measured after 60 mins; format: functional, tissue-based; in short: as §1
Rattus norvegicus [3] = assay: Antihypertensive activity in SHR rat assessed as decrease in systolic blood pressure at 25 mg/kg, po after 6 hrs; format: functional, organism-based; design: dose 25 mg/kg; details: Artery
Rattus norvegicus [4] = assay: Antihypertensive activity in SHR rat assessed as sustained decrease in systolic blood pressure at 100 mg/kg, po after 6 hrs; format: functional, organism-based; design: dose 100 mg/kg; details: Artery
Rattus norvegicus [5] = assay: Antihypertensive activity in SHR rat assessed as moderate decrease in systolic blood pressure at 50 mg/kg, po after 6 hrs; details: Artery
Rattus norvegicus [6] = assay: Antihypertensive activity in SHR rat assessed as effect on heart rate at 100 mg/kg, po after 6 hrs; format: functional, organism-based; design: dose 100 mg/kg
Rattus norvegicus [7] = assay: Antihypertensive activity in SHR rat assessed as effect on heart rate at 50 mg/kg, po after 6 hrs; format: functional, organism-based; design: dose 50 mg/kg
Rattus norvegicus [8] = assay: Antihypertensive activity in SHR rat assessed as moderate decrease in systolic blood pressure at 50 mg/kg, po after 6 hrs; format: functional, organism-based; design: dose 50 mg/kg; details: Artery
Rattus norvegicus [9] = assay: Antihypertensive activity in SHR rat assessed as effect on heart rate at 25 mg/kg, po after 6 hrs; format: functional, organism-based; design: dose 25 mg/kg
Aorta [10] = assay: Ratio of pimobendan EC50 to compound EC50 for vasorelaxant activity in pre-contracted Wistar rat endothelium-intact thoracic aortic ring; format: functional
Rattus norvegicus [11] = assay: Antihypertensive activity in po dosed SHR rat assessed as decrease in systolic blood pressure after 6 hrs; format: functional, organism-based; details: Artery
[12] = Rattus norvegicus, Wistar, Aorta, 1 h
[13] = Rattus norvegicus, Wistar, Aorta, 1 h, read-out: EC50

Structure (SMILES) | EC50 (Aorta [1]) [µM] | EC50 (Aorta [2]; [13]) [µM] | Emax (Aorta [1]) [%] | Emax (Aorta [2]; [12]) [%] | other results
COc1cc(-c2nc3cc(C(F)(F)F)ccc3[nH]2)ccc1O | 34.8 | 140 | 99.5 | 97.7 | –
CC(C)Oc1ccccc1-c1nc2cc([N+](=O)[O-])ccc2[nH]1 | 4.89 | 14.1 | 80.7 | 31.7 | –
CCCOc1ccc(-c2nc3cc(C(F)(F)F)ccc3[nH]2)cc1 | 524 | 524 | 51 | 19 | –
Oc1ccc(-c2nc3cc(C(F)(F)F)ccc3[nH]2)cc1 | 219 | 219 | 51.1 | 37 | –
CCOc1ccccc1-c1nc2cc(C(F)(F)F)ccc2[nH]1 | 548 | 549 | 91 | 19.8 | –
COc1ccc(-c2nc3cc(C4=NNC(=O)CC4C)ccc3[nH]2)cc1 (stereo not drawn) [PIMOBENDAN] | 4.67 | – | 93.2 | – | –
CN(C)c1ccc(-c2nc3cc(C(F)(F)F)ccc3[nH]2)cc1 | 550 | 550 | 63.2 | 30.9 | –
CCOC(=O)C1=C(C)NC(C)=C(C(=O)OC)C1c1cccc([N+](=O)[O-])c1 (stereo not drawn) [NITRENDIPINE] | – | 0.03 | – | 98.9 | –
FC(F)(F)c1ccc2[nH]c(-c3ccc4c(c3)OCO4)nc2c1 | 38.5 | 77.4 | 101 | 99.6 | –
COc1ccccc1-c1nc2cc(C(F)(F)F)ccc2[nH]1 | 210 | 575 | 75.1 | 45.7 | –
C[C@H](CS)C(=O)N1CCC[C@H]1C(=O)O | – | – | – | – | Activity (Rattus norvegicus [5]): Active
O=[N+]([O-])c1ccc2[nH]c(-c3ccccc3)nc2c1 | 4.93 | 35.1 | 73.8 | 60.5 | –
FC(F)(F)c1ccc2[nH]c(-c3ccccc3)nc2c1 | 369 | 468 | 91.2 | 75.6 | –

Further compounds by falling EC50 (Aorta [1]), results first:

EC50 (Aorta [1]) [µM] | EC50 (Aorta [2]; [13]) [µM] | Structure (SMILES) | Emax (Aorta [1]) [%] | Emax (Aorta [2]; [12]) [%] | other results
3.71 | 15 | CCOc1ccccc1-c1nc2cc([N+](=O)[O-])ccc2[nH]1 | 84.8 | 46.4 | –
3.23 | 43.6 | COc1ccc(-c2nc3cc([N+](=O)[O-])ccc3[nH]2)c(OC)c1OC | 90 | 58.9 | –
3.18 | 15 | O=[N+]([O-])c1ccccc1-c1nc2cc(C(F)(F)F)ccc2[nH]1 | 93.2 | 85.3 | –
2.5 | 302 | COc1ccc(-c2nc3cc([N+](=O)[O-])ccc3[nH]2)cc1OC | 75 | 36.3 | –
1.81 | 19.5 | COc1cc(-c2nc3cc([N+](=O)[O-])ccc3[nH]2)ccc1O | 91.7 | 55.2 | Activity (Rattus norvegicus [3]): inactive; Activity (Rattus norvegicus [4]): Active; Activity (Rattus norvegicus [5]): Active; Activity (Rattus norvegicus [6]): inactive; Activity (Rattus norvegicus [7]): inactive; Activity (Rattus norvegicus [8]): Active; Activity (Rattus norvegicus [9]): inactive; Ratio EC50 (Aorta [10]): 2.5; Activity (Rattus norvegicus [11]): Dose-dependent effect
0.51 | – | C[N+](C)(C)CCOC(N)=O.[Cl-] [CARBACHOL] | 106 | – | EC50 (Aorta [2]): Not Active; Emax (Aorta [2]): inactive
